Results from ChEMBL document CHEMBL2424622, “Development of amino-pyrimidine inhibitors of c-Jun N-terminal kinase (JNK): kinase profiling guided optimization of a 1,2,3-benzotriazole lead” (Bioorg Med Chem Lett, 2013).

Legend:
[1] = system: Tyrosine-protein kinase ABL1 (Homo sapiens), P00519 [T315I]; test: Competitive binding affinity to ABL1 T315I mutant (unknown origin) at 10 uM in presence of ATP relative to control
In short: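 In vitro ATP-site competition binding assay across a diverse panel of 128 kinases, with each compound tested at a single concentration. Kinase binding is expressed relative to control.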

[2] = target: Epithelial discoidin domain-containing receptor 1 (Homo sapiens) (UniProt Q08345); test: Competitive binding affinity to DDR1 (unknown origin) at 10 uM in presence of ATP relative to control
[3] = target: T1, Calcium/calmodulin-dependent protein kinase type IV (Homo sapiens) (UniProt Q16566); test: Competitive binding affinity to CAMK4 (unknown origin) at 10 uM in presence of ATP relative to control
T1 sequence (whole entry): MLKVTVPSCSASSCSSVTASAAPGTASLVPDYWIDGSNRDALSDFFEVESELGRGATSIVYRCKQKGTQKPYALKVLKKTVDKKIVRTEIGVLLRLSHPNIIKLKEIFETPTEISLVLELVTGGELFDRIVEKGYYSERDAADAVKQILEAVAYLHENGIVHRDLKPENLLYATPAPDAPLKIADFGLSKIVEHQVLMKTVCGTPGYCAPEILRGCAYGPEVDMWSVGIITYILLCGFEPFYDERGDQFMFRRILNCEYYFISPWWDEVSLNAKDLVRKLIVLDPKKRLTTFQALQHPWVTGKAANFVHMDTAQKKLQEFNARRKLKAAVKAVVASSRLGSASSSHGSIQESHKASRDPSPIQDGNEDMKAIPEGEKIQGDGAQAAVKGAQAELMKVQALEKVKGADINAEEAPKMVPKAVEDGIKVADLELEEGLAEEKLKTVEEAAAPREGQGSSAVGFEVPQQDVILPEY

[4] = target: T2, Serine/threonine-protein kinase tousled-like 1 (Homo sapiens) (UniProt Q9UKI8); test: Competitive binding affinity to TLK1 (unknown origin) at 10 uM in presence of ATP relative to control
T2 sequence (whole entry): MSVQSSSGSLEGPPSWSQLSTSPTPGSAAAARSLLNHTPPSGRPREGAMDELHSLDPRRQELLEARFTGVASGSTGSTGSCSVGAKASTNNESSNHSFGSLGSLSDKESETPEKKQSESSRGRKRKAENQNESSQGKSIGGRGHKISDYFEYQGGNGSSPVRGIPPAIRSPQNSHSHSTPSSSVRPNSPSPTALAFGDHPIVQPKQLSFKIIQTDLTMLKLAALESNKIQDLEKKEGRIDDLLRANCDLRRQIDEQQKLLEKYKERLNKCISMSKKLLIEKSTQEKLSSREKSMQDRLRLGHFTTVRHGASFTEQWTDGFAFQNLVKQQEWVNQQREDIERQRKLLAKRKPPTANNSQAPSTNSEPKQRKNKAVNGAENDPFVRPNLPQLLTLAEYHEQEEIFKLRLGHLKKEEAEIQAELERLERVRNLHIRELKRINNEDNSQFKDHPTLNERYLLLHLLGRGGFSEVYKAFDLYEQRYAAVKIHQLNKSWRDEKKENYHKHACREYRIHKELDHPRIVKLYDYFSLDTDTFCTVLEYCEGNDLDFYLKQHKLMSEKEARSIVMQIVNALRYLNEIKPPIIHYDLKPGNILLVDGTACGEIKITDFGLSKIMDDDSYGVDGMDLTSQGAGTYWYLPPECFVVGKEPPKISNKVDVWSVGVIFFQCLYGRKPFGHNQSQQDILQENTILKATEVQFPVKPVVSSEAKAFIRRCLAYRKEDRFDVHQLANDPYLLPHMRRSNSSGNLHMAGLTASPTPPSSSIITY

[5] = target: LIM domain kinase 2 (Homo sapiens, UniProt P53671); test: Competitive binding affinity to LIMK2 (unknown origin) at 10 uM in presence of ATP relative to control
In short: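 In vitro ATP-site competition binding assay, part of profiling against a diverse panel of 128 kinases. Each compound was tested at a single concentration of 10 µM. Kinome selectivity was summarized as S15 selectivity scores.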

[6] = target: TGF-beta receptor type-2 (Homo sapiens) (UniProt P37173); test: Competitive binding affinity to TGFBR2 (unknown origin) at 10 uM in presence of ATP relative to control
[7] = target: T3, Serine/threonine-protein kinase BRSK2 (Homo sapiens) (UniProt Q8IWQ3); test: Competitive binding affinity to BRSK2 (unknown origin) at 10 uM in presence of ATP relative to control
T3 sequence (whole entry): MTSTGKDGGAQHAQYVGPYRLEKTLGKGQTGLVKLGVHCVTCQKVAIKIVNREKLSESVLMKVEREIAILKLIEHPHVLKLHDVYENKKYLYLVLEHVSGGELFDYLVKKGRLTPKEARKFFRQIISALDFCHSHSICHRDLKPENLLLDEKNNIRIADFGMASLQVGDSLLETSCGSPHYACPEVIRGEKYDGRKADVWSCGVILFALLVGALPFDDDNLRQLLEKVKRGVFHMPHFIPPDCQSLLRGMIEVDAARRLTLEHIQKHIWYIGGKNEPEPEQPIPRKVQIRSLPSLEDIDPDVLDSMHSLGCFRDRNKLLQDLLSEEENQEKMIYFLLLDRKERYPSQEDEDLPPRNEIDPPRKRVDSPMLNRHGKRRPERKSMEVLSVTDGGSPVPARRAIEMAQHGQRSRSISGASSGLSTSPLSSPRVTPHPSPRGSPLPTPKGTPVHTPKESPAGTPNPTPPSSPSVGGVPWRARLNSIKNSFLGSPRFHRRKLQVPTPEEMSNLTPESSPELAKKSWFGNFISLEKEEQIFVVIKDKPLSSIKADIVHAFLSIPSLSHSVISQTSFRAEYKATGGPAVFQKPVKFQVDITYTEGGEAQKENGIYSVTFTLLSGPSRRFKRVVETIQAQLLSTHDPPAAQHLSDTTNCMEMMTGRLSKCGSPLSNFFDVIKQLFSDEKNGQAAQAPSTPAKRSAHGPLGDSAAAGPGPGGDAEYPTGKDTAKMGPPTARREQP

Chain of LIM domain kinase 2 (P53671 whole entry, looked up, the tested form may be a part): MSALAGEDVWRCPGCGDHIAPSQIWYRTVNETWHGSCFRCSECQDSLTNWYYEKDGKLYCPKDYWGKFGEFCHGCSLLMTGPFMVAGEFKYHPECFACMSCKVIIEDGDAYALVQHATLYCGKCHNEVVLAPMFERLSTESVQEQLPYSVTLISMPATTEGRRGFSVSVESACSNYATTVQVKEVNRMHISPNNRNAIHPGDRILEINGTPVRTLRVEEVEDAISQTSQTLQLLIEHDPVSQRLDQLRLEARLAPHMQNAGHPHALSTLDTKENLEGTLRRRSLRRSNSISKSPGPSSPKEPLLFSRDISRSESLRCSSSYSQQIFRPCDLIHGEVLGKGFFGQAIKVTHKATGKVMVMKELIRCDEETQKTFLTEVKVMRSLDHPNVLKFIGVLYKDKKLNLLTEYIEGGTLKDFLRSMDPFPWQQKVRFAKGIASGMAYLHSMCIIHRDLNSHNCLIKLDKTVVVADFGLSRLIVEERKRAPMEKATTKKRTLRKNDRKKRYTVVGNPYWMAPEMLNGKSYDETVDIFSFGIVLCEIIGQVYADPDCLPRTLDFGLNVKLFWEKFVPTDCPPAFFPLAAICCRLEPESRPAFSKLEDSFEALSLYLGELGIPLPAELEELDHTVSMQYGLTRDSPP
Chain of TGF-beta receptor type-2 (Homo sapiens) (P37173 whole entry): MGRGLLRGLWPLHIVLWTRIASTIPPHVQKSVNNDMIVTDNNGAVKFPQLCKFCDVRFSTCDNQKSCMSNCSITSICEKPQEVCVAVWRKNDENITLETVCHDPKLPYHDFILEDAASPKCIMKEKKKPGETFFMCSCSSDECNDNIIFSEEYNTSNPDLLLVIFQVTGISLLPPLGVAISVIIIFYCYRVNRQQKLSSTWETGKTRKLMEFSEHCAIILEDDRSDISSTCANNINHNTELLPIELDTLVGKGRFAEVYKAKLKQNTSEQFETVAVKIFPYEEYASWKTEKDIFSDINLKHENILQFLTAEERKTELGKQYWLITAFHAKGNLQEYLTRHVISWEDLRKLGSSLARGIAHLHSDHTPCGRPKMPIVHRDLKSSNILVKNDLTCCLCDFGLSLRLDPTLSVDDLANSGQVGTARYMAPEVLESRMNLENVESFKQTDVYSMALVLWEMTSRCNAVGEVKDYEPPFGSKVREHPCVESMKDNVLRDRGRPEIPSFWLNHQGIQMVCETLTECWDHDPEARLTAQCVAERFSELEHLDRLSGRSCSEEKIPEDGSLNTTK
Chain of Epithelial discoidin domain-containing receptor 1 (Homo sapiens) (Q08345 whole entry, the tested form may be a part): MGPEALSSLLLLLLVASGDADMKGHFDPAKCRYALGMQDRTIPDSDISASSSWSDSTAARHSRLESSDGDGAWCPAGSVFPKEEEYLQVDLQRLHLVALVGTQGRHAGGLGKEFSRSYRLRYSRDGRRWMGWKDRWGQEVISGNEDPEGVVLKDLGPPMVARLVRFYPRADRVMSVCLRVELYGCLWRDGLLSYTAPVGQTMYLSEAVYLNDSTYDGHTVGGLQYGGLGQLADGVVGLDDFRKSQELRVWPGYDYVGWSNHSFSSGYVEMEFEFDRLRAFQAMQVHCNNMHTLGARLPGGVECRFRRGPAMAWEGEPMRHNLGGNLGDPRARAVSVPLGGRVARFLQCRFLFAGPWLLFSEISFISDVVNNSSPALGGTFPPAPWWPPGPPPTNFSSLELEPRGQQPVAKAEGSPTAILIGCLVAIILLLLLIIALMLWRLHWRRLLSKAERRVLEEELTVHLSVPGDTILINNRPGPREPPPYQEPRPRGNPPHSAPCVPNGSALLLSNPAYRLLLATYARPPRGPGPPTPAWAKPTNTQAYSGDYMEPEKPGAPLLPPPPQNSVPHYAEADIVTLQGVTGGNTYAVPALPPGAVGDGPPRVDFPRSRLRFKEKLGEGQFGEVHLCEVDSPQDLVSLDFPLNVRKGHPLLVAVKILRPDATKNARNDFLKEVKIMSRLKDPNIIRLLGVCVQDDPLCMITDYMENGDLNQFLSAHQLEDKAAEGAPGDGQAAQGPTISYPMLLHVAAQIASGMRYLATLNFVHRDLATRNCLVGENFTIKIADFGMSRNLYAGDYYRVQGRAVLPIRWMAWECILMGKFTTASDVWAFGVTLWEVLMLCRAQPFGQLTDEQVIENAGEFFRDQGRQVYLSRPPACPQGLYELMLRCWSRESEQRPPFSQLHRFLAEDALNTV

| inhibition [1] [%] | inhibition [2] [%] | inhibition [3] [%] | inhibition [4] [%] | inhibition [5] [%] | inhibition [6] [%] | inhibition [7] [%] | Compound |
| --- | --- | --- | --- | --- | --- | --- | --- |
| < 50 | < 50 | < 50 | < 50 | 76 | < 50 | < 50 | O[C@H]1CC[C@H](Nc2nccc(-n3ncc4ccccc43)n2)CC1 |
| < 50 | < 50 | < 50 | < 50 | 81 | < 50 | < 50 | O[C@H]1CC[C@H](Nc2nccc(-n3ccc4ccccc43)n2)CC1 |
|  |  |  |  | > 85 |  |  | CS(=O)(=O)CCCOc1cccc2c1ccn2-c1ccnc(N[C@H]2CC[C@H](C(=O)N3CCC(O)CC3)CC2)n1 |
| 96 |  |  | 90 | 100 |  | 69 | O[C@H]1CC[C@H](Nc2nccc(-c3n[nH]c4ccccc34)n2)CC1 |
| < 50 | < 50 | 72 | < 50 | 78 | 96 | < 50 | O[C@H]1CC[C@H](Nc2nccc(-n3nnc4ccccc43)n2)CC1 |
